Measured values: ChEMBL document CHEMBL1177885, “Synthesis and biological activity of 2-(trifluoromethyl)-1H-benzimidazole derivatives against some protozoa and Trichinella spiralis” (Eur J Med Chem, 2010)
Active and inactive are the calls of the source. The calls are words filed in the database; no cut-off is given here.

How the values were obtained:
[1] = tested on: Leishmania mexicana; assay: Antileishmanial activity against Leishmania mexicana MHOM/MX92/UAY68 after 48 hrs; type: functional, organism-based; settings: MHOM/MX92/UAY68, 48 h
In short: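 Promastigotes at 2 × 10⁴/mL in RPMI 1640 with 10% FBS, 26 °C, were exposed to 0.1, 0.5, 1.5, 10 and 20 (final) of compound, with DMSO as negative control. Each concentration was run in triplicate. Parasites were fixed in 0.14 M NaCl/3.7% formaldehyde and counted in a Neubauer chamber.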

[2] = tested on: Trichinella spiralis; assay: Antitrichinellosis activity against adult phase of Trichinella spiralis ML infected in mouse assessed as reduction of parasites level at 75 mg/kg administered 3 days after postinfection measured after 6 days relative to control; type: functional; set-up: scale not given: the % may be the effect or the level left
In short: (§1)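 Groups of six mice were infected with 800 muscle larvae and given a single dose on day 3 post-infection. Mice were killed on day 6 post-infection and intestinal adults recovered. Read-out was percent adult load reduction.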

[3] = tested on: Trichinella spiralis; assay: Antitrichinellosis activity against muscle larvae pahse of Trichinella spiralis ML larvae infected in mouse assessed as reduction of parasites level at 75 mg/kg administered for 7 consecutive days from day 28 postinfection measured on day 7 relative to control; type: functional; set-up: scale not given: the % may be the effect or the level left
In short: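 Groups of 10 mice were infected with 800 muscle larvae and treated at 75 mg/Kg from day 28 post-infection for 7 consecutive days. Mice were killed 7 days after treatment and muscle larvae recovered. Read-out was percent larval load reduction.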

[4] = tested on: Trichinella spiralis; assay: Antitrichinellosis activity against Trichinella spiralis ML assessed as reduction of parasites viability at 0 37 uM after 3 days by MTT assay; type: functional
In short: (§2)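 1000 muscle larvae per well in RPMI 1640 were exposed to 0.18, 0.37 or 1.80 compound for 3 days at 37 °C in humid 5% CO2, with medium and compound renewed daily. Viability was read by MTT colorimetry as percent reduction of metabolic activity.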

[5] = tested on: Giardia intestinalis; assay: Antiprotozoal activity against Giardia intestinalis IMSS:0989:1 after 48 hrs; type: functional, organism-based; settings: Giardia duodenalis, IMSS:0989:1, 48 h
In short: (§3)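 Trophozoites were grown in modified TYI-S-33 with 10% calf serum, with bovine bile added for Giardia. 5 × 10⁴ trophozoites (Giardia, Trichomonas) or 6 × 10³ (Entamoeba) were exposed to increasing concentrations for 48 h at 37 °C, with DMSO as negative control. Cells were washed, regrown 48 h drug-free, and counted. IC50 was by Probit analysis, in triplicate, repeated at least twice.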

[6] = tested on: Trichinella spiralis; assay: Antitrichinellosis activity against Trichinella spiralis ML assessed as reduction of parasites viability at 0.18 uM after 3 days by MTT assay; type: functional; in short: as §2
[7] = tested on: Trichinella spiralis; assay: Antitrichinellosis activity against adult phase of Trichinella spiralis ML infected in mouse assessed as reduction of parasites level at 50 mg/kg administered 3 days after postinfection measured after 6 days relative to control; type: functional; set-up: scale not given: the % may be the effect or the level left; in short: as §1
[8] = tested on: Entamoeba histolytica; assay: Antiprotozoal activity against Entamoeba histolytica HM-1:IMSS after 48 hrs; type: functional, organism-based; in short: as §3
[9] = tested on: Trichomonas vaginalis; assay: Antiprotozoal activity against Trichomonas vaginalis G3 after 48 hrs; type: functional, organism-based; settings: G3, 48 h; in short: as §3
[10] = tested on: Trichinella spiralis; assay: Antitrichinellosis activity against Trichinella spiralis ML assessed as reduction of parasites viability at 1.8 uM after 3 days by MTT assay; type: functional; in short: as §2

Compound	IC50 [1]	Activity [2]	Activity [3]	Activity [4]	IC50 [5]	Activity [6]	Activity [7]	IC50 [8]	IC50 [9]	Activity [10]
N=C(N)c1ccc(OCCCCCOc2ccc(C(=N)N)cc2)cc1 [PENTAMIDINE]	2.42 µM	–	–	–	–	–	–	–	–	–
FC(F)(F)c1nc2cc(Oc3cccc4ccccc34)c(Cl)cc2[nH]1	13.8 µM	80%	40%	50%	0.005 µM	43%	69%	0.019 µM	0.086 µM	65%
Cn1c(C(F)(F)F)nc2ccc(Oc3cccc(Cl)c3Cl)cc21	4.1 µM	–	–	48%	0.063 µM	44%	–	0.019 µM	0.11 µM	67%
CCCSc1ccc2[nH]c(NC(=O)OC)nc2c1 [ALBENDAZOLE]	–	73%	63%	61.9%	–	58.6%	62%	–	–	67%
Cn1c(C(F)(F)F)nc2cc(Cl)ccc21	–	–	–	–	–	–	–	–	0.238 µM	39%
Cn1c(C(F)(F)F)nc2cc(Oc3cccc4ccccc34)c(Cl)cc21	65.2 µM	36%	64%	29%	0.023 µM	15%	inactive	0.038 µM	0.97 µM	63%
Cn1c(C(F)(F)F)nc2cc(Cl)c(Oc3cccc4ccccc34)cc21	50.1 µM	–	–	14%	0.012 µM	6%	–	0.017 µM	0.451 µM	18%
CSc1nc2cc(Cl)c(Oc3cccc(Cl)c3Cl)cc2[nH]1 [TRICLABENDAZOLE]	–	7%	25%	–	–	–	41%	–	–	–
CSc1nc2cc(Oc3cccc4ccccc34)c(Cl)cc2[nH]1	–	–	24%	–	–	–	28%	–	–	–
FC(F)(F)c1nc2cc(Oc3cccc(Cl)c3Cl)ccc2[nH]1	–	–	–	24%	0.054 µM	20%	–	0.018 µM	0.535 µM	29%
FC(F)(F)c1nc2cc(Cl)c(Cl)cc2[nH]1	20.8 µM	–	–	–	–	–	–	–	0.235 µM	19%
Cn1c(C(F)(F)F)nc2cc(Oc3cccc(Cl)c3Cl)ccc21	24 µM	58%	46%	62%	0.03 µM	54%	–	0.009 µM	0.016 µM	80%
Cc1ncc([N+](=O)[O-])n1CCO [METRONIDAZOLE]	–	–	–	–	–	–	–	–	0.216 µM	–
FC(F)(F)c1nc2cc(Oc3cccc(Cl)c3Cl)c(Cl)cc2[nH]1	–	–	–	–	0.031 µM	–	–	0.02 µM	–	–
